# Reference: ChEMBL document CHEMBL3611998, “Syntheses and studies of new forms of N-sulfonyloxy β-lactams as potential antibacterial agents and β-lactamase inhibitors” (Bioorg Med Chem, 2015)
# The source made the active and inactive calls. The calls are words filed in the database; no cut-off is given here.
# Assays:
# Mycolicibacterium vaccae [1] = experiment: Antimicrobial activity against Mycobacterium vaccae IMET 10670 assessed as unclear inhibition zone at 2 mM incubated for 48 hrs by agar diffusion assay; format: functional; conditions: IMET 10670, 48 h, read-out: DIZ
# Method in brief: (§1)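 Seeded-agar well diffusion: 2 mM test solution (from 20 mM DMSO stock, diluted 10-fold in MeOH), 50 μL per 9.0 mm well. Inoculum was 0.1 mL of a 0.5 McFarland saline suspension ([…]) in 34 mL Mueller-Hinton No. 2 agar. Incubation was at 37 °C for 48 h, with plates photographed after 3 days. Zone diameters were measured by caliper.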
# Acinetobacter baumannii [2] = experiment: Antimicrobial activity against Acinetobacter baumannii ATCC 17961 at 2 mM incubated for 20 hrs by agar diffusion assay; format: functional; conditions: for zone of inhibition at 2000 µM: ATCC 17961, 20 h, read-out: DIZ
# Method in brief: (§2)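 The test solution was made as 20 mM in DMSO and diluted 10-fold in MeOH to 2 mM. Overnight LB cultures were adjusted to a 0.5 McFarland standard ([…] in 0.9% saline), and 0.1 mL was seeded into 34 mL Mueller-Hinton No. 2 agar at 47–50 °C. 50 μL was placed in 9.0 mm wells. Plates were incubated at 37 °C for 20 h, and inhibition zone diameters were measured by caliper.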
# Burkholderia dolosa = experiment: Antimicrobial activity against Burkholderia dolosa at 2 mM incubated for 20 hrs by agar diffusion assay; format: functional; conditions: read-out: DIZ; method in brief: as §2
# Pseudomonas aeruginosa [3] = experiment: Antimicrobial activity against wild type Pseudomonas aeruginosa K799 at 2 mM incubated for 20 hrs by agar diffusion assay; format: functional; conditions: K799, 20 h, read-out: DIZ; method in brief: as §2
# Pseudomonas aeruginosa [4] = experiment: Antimicrobial activity against Pseudomonas aeruginosa K799/61 at 2 mM incubated for 20 hrs by agar diffusion assay; format: functional; conditions: K799/61, 20 h, read-out: DIZ; method in brief: as §2
# Escherichia coli [5] = experiment: Antimicrobial activity against Escherichia coli DC0 at 2 mM incubated for 20 hrs by agar diffusion assay; format: functional; conditions: for zone of inhibition at 2000 µM: DC0, 20 h, read-out: DIZ; method in brief: as §2
# Escherichia coli [6] = experiment: Antimicrobial activity against Escherichia coli DC2 assessed as very very unclear inhibition zone at 2 mM incubated for 20 hrs by agar diffusion assay; format: functional; conditions: DC2, 20 h, read-out: DIZ; method in brief: as §2
# Bacillus spizizenii [7] = experiment: Antimicrobial activity against Bacillus subtilis ATCC 6633 assessed as very unclear inhibition zone at 2 mM incubated for 20 hrs by agar diffusion assay; format: functional; conditions: ATCC 6633, 20 h, read-out: DIZ; method in brief: as §2
# Staphylococcus aureus [8] = experiment: Antimicrobial activity against Staphylococcus aureus SG511 at 2 mM incubated for 20 hrs by agar diffusion assay; format: functional; conditions: for zone of inhibition at 2000 µM: SG511, 20 h, read-out: DIZ; method in brief: as §2
# Micrococcus luteus [9] = experiment: Antimicrobial activity against Micrococcus luteus ATCC 10240 at 2 mM incubated for 20 hrs by agar diffusion assay; format: functional; conditions: for zone of inhibition at 2000 µM: ATCC 10240, 20 h, read-out: DIZ; method in brief: as §2
# Escherichia coli [10] = experiment: Antimicrobial activity against Escherichia coli DC2 at 2 mM incubated for 20 hrs by agar diffusion assay; format: functional; conditions: for zone of inhibition at 2000 µM: DC2, 20 h, read-out: DIZ; method in brief: as §2
# [11] = Inhibition of beta-lactamase KPC-2 (unknown origin) using nitrocefin substrate incubated for 10 mins
# Method in brief: (§3)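 Enzyme was preincubated with inhibitor at rt for 10 min in 50 mM sodium phosphate pH 7 with 0.1 mg/mL BSA. Inhibitor was tested at final concentrations of 160 μM to 3 nM (1:3 series, 8 points). Nitrocefin was then added at 50 μM, and hydrolysis was followed as OD 495 nm over time.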
# [12] = Inhibition of beta-lactamase CTX-M-14 (unknown origin) using nitrocefin substrate incubated for 10 mins; method in brief: as §3
# [13] = Inhibition of beta-lactamase OXA-48 (unknown origin) using nitrocefin substrate incubated for 10 mins; method in brief: as §3
# [14] = Inhibition of beta-lactamase AmpC (unknown origin) using nitrocefin substrate incubated for 10 mins; method in brief: as §3
# [15] = Inhibition of beta-lactamase SHV-12 (unknown origin) using nitrocefin substrate incubated for 10 mins
# Method in brief: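 SHV-12 was added as 50 μL of a 0.111 mg/mL solution and preincubated for 10 min at rt with inhibitor (final 160 μM to 3 nM, 1:3 dilutions). Buffer was 50 mM sodium phosphate pH 7 with 0.1 mg/mL BSA. Reaction was started with 10 μM nitrocefin and followed as OD 495 nm over time.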
# [16] = Inhibition of beta-lactamase PAM-2035 (unknown origin) using nitrocefin substrate incubated for 10 mins
# [17] = Inhibition of beta-lactamase NDM1 (unknown origin) using imipenem substrate incubated for 10 mins
# Method in brief: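 NDM-1 was added as 50 μL of a 0.110 mg/mL solution and preincubated with inhibitor (final 160 μM to 3 nM, 8-point 1:3 series) for 10 min at rt. Buffer was 50 mM sodium phosphate pH 7 with 0.1 mg/mL BSA. 10 μM imipenem was then added, and its disappearance was monitored over time.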
# Bacillus spizizenii [18] = experiment: Antimicrobial activity against Bacillus subtilis ATCC 6633 at 2 mM incubated for 20 hrs by agar diffusion assay; format: functional; conditions: ATCC 6633, 20 h, read-out: DIZ; method in brief: as §2
# Micrococcus luteus [19] = experiment: Antimicrobial activity against Micrococcus luteus ATCC 10240 assessed as very unclear inhibition zone at 2 mM incubated for 20 hrs by agar diffusion assay; format: functional; conditions: ATCC 10240, 20 h, read-out: DIZ; method in brief: as §2
# Mycolicibacterium vaccae [20] = experiment: Antimicrobial activity against Mycobacterium vaccae IMET 10670 at 2 mM incubated for 48 hrs by agar diffusion assay; format: functional; conditions: for zone of inhibition at 2000 µM: IMET 10670, 48 h, read-out: DIZ; method in brief: as §1
# [21] = Inhibition of beta-lactamase VIM-1 (unknown origin) using nitrocefin substrate incubated for 10 mins
# Bacillus spizizenii [22] = experiment: Antimicrobial activity against Bacillus subtilis ATCC 6633 assessed as unclear inhibition zone at 2 mM incubated for 20 hrs by agar diffusion assay; format: functional; conditions: ATCC 6633, 20 h, read-out: DIZ; method in brief: as §2
# Staphylococcus aureus [23] = experiment: Antimicrobial activity against Staphylococcus aureus SG511 assessed as unclear inhibition zone at 2 mM incubated for 20 hrs by agar diffusion assay; format: functional; conditions: SG511, 20 h, read-out: DIZ; method in brief: as §2
# Staphylococcus aureus [24] = experiment: Antimicrobial activity against Staphylococcus aureus SG511 assessed as very unclear inhibition zone at 2 mM incubated for 20 hrs by agar diffusion assay; format: functional; conditions: SG511, 20 h, read-out: DIZ; method in brief: as §2
# Acinetobacter baumannii [25] = experiment: Antimicrobial activity against Acinetobacter baumannii ATCC 17961 assessed as unclear inhibition zone at 2 mM incubated for 20 hrs by agar diffusion assay; format: functional; conditions: ATCC 17961, 20 h, read-out: DIZ; method in brief: as §2
# Micrococcus luteus [26] = experiment: Antimicrobial activity against Micrococcus luteus ATCC 10240 assessed as unclear inhibition zone at 2 mM incubated for 20 hrs by agar diffusion assay; format: functional; conditions: ATCC 10240, 20 h, read-out: DIZ; method in brief: as §2
# Mycolicibacterium vaccae [27] = experiment: Antimicrobial activity against Mycobacterium vaccae IMET 10670 assessed as very unclear inhibition zone at 2 mM incubated for 48 hrs by agar diffusion assay; format: functional; conditions: IMET 10670, 48 h, read-out: DIZ; method in brief: as §1
SMILES,zone of inhibition at 2000 µM (Burkholderia dolosa),zone of inhibition at 2000 µM (Pseudomonas aeruginosa [3]),zone of inhibition at 2000 µM (Pseudomonas aeruginosa [4]),zone of inhibition at 2000 µM (Escherichia coli [5]),zone of inhibition at 2000 µM (Escherichia coli [6]),diameter of the inhibition zone (DIZ) (Staphylococcus aureus [8]),zone of inhibition at 2000 µM (Acinetobacter baumannii [2]),zone of inhibition at 2000 µM (Bacillus spizizenii [18]),zone of inhibition at 2000 µM (Staphylococcus aureus [8]),zone of inhibition at 2000 µM (Mycolicibacterium vaccae [20]),zone of inhibition at 2000 µM (Micrococcus luteus [9]),zone of inhibition at 2000 µM (Escherichia coli [10]),further results
Cc1ccc(S(=O)(=O)ON2C(=O)CC2CBr)cc1 (centres undefined),0 mm,0 mm,0 mm,0 mm,13 mm,Active,,,,,,,zone of inhibition at 2000 µM (Mycolicibacterium vaccae [1]): 17 mm; diameter of the inhibition zone (DIZ) (Acinetobacter baumannii [2]): Active; zone of inhibition at 2000 µM (Bacillus spizizenii [7]): 11 mm; diameter of the inhibition zone (DIZ) (Micrococcus luteus [9]): Active
CC(C)c1cc(C(C)C)c(S(=O)(=O)ON2C(=O)CC2CBr)c(C(C)C)c1 (centres undefined),0 mm,0 mm,0 mm,0 mm,,,0 mm,0 mm,0 mm,,,,zone of inhibition at 2000 µM (Mycolicibacterium vaccae [1]): 14 mm; diameter of the inhibition zone (DIZ) (Escherichia coli [10]): Active; Ki [11]: > 160 µM; Ki [12]: > 160 µM; Ki [13]: > 160 µM; Ki [14]: > 160 µM; Ki [15]: > 160 µM; Ki [16]: > 160 µM; Ki [17]: > 160 µM; zone of inhibition at 2000 µM (Micrococcus luteus [19]): 19 mm
CN(C)c1cccc2c(S(=O)(=O)ON3C(=O)CC3CBr)cccc12 (centres undefined),0 mm,0 mm,0 mm,,14 mm,,0 mm,0 mm,13 mm,16 mm,12 mm,,diameter of the inhibition zone (DIZ) (Escherichia coli [5]): Active
O=C1CC(CBr)N1OS(=O)(=O)c1ccc2ccccc2c1 (centres undefined),0 mm,0 mm,0 mm,0 mm,15 mm,,0 mm,13 mm,13 mm,17 mm,12 mm,,Ki [11]: > 160 µM; Ki [12]: > 160 µM; Ki [13]: > 160 µM; Ki [14]: > 160 µM; Ki [15]: 0.19 µM; Ki [16]: > 160 µM; Ki [17]: > 160 µM; Ki [21]: > 160 µM; zone of inhibition at 2000 µM (Bacillus spizizenii [22]): 17 mm
O=C1CC(CBr)N1OS(=O)(=O)c1ccc([N+](=O)[O-])cc1 (centres undefined),0 mm,0 mm,0 mm,0 mm,14 mm,Active,11 mm,14 mm,,0 mm,0 mm,,
O=C1CC(CBr)N1OS(=O)(=O)c1ccc([N+](=O)[O-])cc1[N+](=O)[O-] (centres undefined),0 mm,0 mm,0 mm,0 mm,15 mm,,0 mm,22 mm,,32 mm,,,zone of inhibition at 2000 µM (Staphylococcus aureus [23]): 14 mm; zone of inhibition at 2000 µM (Staphylococcus aureus [24]): 23 mm; zone of inhibition at 2000 µM (Micrococcus luteus [19]): 16 mm
CCOC(=O)c1cn(CC2CC(=O)N2OS(=O)(=O)c2ccc(C)cc2)nn1 (centres undefined),0 mm,0 mm,0 mm,0 mm,,,0 mm,,0 mm,0 mm,0 mm,0 mm,zone of inhibition at 2000 µM (Bacillus spizizenii [7]): 15 mm
Cc1ccc(S(=O)(=O)ON2C(=O)CC2Cn2cc(CNC(=O)c3ccccc3)nn2)cc1 (centres undefined),0 mm,0 mm,0 mm,0 mm,,,0 mm,0 mm,0 mm,0 mm,0 mm,0 mm,
O=C1CC(CBr)N1OS(=O)(=O)c1cccs1 (centres undefined),0 mm,0 mm,0 mm,0 mm,16 mm,,0 mm,0 mm,0 mm,0 mm,0 mm,,
Cc1ccc(S(=O)(=O)ON2C(=O)CC2Cn2cc(CNC(=O)c3cc(C(F)(F)F)ccc3Cl)nn2)cc1 (centres undefined),0 mm,0 mm,0 mm,0 mm,,Active,,,,0 mm,,0 mm,zone of inhibition at 2000 µM (Acinetobacter baumannii [25]): 13 mm; zone of inhibition at 2000 µM (Bacillus spizizenii [22]): 13 mm; zone of inhibition at 2000 µM (Micrococcus luteus [26]): 13 mm
Cc1ccc(S(=O)(=O)ON2C(=O)CC2CSC2=NCCS2)cc1 (centres undefined),0 mm,0 mm,0 mm,0 mm,14 mm,Active,0 mm,0 mm,,,0 mm,,diameter of the inhibition zone (DIZ) (Mycolicibacterium vaccae [20]): Active
O=C1CC(CBr)N1OS(=O)(=O)c1cccc2ccccc12 (centres undefined),0 mm,0 mm,0 mm,0 mm,,,0 mm,12 mm,,,,0 mm,zone of inhibition at 2000 µM (Mycolicibacterium vaccae [27]): 16 mm; Ki [11]: > 160 µM; Ki [12]: > 160 µM; Ki [13]: 4.67 µM; Ki [14]: > 160 µM; Ki [15]: 0.198 µM; Ki [16]: > 160 µM; Ki [17]: > 160 µM; zone of inhibition at 2000 µM (Staphylococcus aureus [23]): 14 mm; zone of inhibition at 2000 µM (Micrococcus luteus [26]): 13.5 mm
COc1ccc(S(=O)(=O)ON2C(=O)CC2CBr)cc1 (centres undefined),0 mm,0 mm,0 mm,0 mm,15 mm,,0 mm,,0 mm,,0 mm,,zone of inhibition at 2000 µM (Mycolicibacterium vaccae [1]): 17 mm; zone of inhibition at 2000 µM (Bacillus spizizenii [7]): 11 mm
